IC50 and inhibition data for eleven molecules are collected here from ChEMBL document CHEMBL4177655, “Synthesis and biological evaluation of Santacruzamate-A based analogues” (Bioorg Med Chem, 2017).

Structures are written as SMILES. Active and inactive are the calls of the source. The calls are words filed in the database; no cut-off is given here.

In test [1] the test system is HCT-116. Briefly: Antiproliferative activity against human HCT116 cells after 48 hrs by MTT assay. Format: functional, cell-based. The settings on record: HCT-116, 48 h.
Test [2] concerns HCT-116. The test can be described thus: Antiproliferative activity against human HCT116 cells after 24 hrs by MTT assay. The settings on record: HCT-116, 24 h. Format: functional, cell-based. In general terms: Formazan colour is commonly taken as a measure of viable cells.
Test [3] has as its system HCT-116. The test can be described thus: Antiproliferative activity against human HCT116 cells after 72 hrs by MTT assay. Format: functional, cell-based. The settings on record: HCT-116, 72 h.
Test [4] addresses T1, Histone deacetylase (Homo sapiens) (UniProt Q13547+O15379+Q9UBN7+Q92769+Q9UQL6+Q8WUI4+Q9BY41+Q96DB2+P56524+Q9UKV0+Q969S8). Briefly: Inhibition of HDAC in human HCT116 cells assessed as reduction in acetyl-histone-H4 levels at 10 uM after 24 hrs by Western blot analysis relative to control. It counts as cell-based. The gist of the method: (§1)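 HCT116 cells were treated 24 h at 10 µM, with DMSO vehicle as control. Total lysates (protein by Bradford against a BSA standard, ~30 µg loaded) were run on 15% SDS-PAGE under reducing conditions and transferred to nitrocellulose. Membranes were blocked in 5% milk, then probed with anti-acetyl-histone H3 or H4, with GAPDH as loading control. Detection by HRP secondary and ECL. Three experiments.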
In general terms: Immunoblotting shows a protein as a band on a membrane.

Test [5] deals with T2, Histone deacetylase 3/Nuclear receptor corepressor 2 (HDAC3/NCoR2) (Homo sapiens) (UniProt O15379+Q9Y618). The test can be described thus: Inhibition of human full length C-terminal His-tagged HDAC3/N-terminal GST-tagged human NCOR2 (395 to 489 residues) co-expressed in baculovirus infected Sf9 insect cells preincubated for 16 hrs measured every 5 mins by fluorescence assay.

The target in test [6] is Histone deacetylase 2 (Homo sapiens) (UniProt Q92769). The test can be described thus: Inhibition of full-length human recombinant HDAC2 expressed in baculovirus infected Sf9 insect cells preincubated for 16 hrs measured every 5 mins by fluorescence assay.
Chain of Histone deacetylase 2 (Homo sapiens) (Q92769 whole entry, the tested form may be a part): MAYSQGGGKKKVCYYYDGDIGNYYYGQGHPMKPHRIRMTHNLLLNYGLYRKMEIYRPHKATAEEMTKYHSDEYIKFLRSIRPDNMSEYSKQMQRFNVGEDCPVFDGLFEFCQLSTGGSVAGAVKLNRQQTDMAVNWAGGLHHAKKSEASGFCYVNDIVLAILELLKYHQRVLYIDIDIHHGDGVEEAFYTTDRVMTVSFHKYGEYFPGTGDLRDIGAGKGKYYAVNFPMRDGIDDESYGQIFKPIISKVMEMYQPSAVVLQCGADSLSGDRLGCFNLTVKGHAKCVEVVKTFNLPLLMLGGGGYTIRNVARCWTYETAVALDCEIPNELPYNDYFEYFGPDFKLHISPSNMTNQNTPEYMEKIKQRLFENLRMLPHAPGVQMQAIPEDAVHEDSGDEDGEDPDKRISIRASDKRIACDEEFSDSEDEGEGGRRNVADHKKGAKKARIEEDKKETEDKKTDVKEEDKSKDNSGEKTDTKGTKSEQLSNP
In test [7] the target is T2, Histone deacetylase 3/Nuclear receptor corepressor 2 (HDAC3/NCoR2) (Homo sapiens). The test can be described thus: Inhibition of human full length C-terminal His-tagged HDAC3/N-terminal GST-tagged human NCOR2 (395 to 489 residues) co-expressed in baculovirus infected Sf9 insect cells measured every 5 mins by fluorescence assay.
Test [8] addresses Histone deacetylase 1 (Homo sapiens) (UniProt Q13547). Briefly: Inhibition of full-length recombinant HDAC1 (unknown origin) expressed in baculovirus infected Sf9 insect cells measured every 5 mins by fluorescence assay.
The target in test [9] is T3, Histone deacetylase 8 (Homo sapiens) (UniProt Q9BY41).
T3 sequence (whole entry): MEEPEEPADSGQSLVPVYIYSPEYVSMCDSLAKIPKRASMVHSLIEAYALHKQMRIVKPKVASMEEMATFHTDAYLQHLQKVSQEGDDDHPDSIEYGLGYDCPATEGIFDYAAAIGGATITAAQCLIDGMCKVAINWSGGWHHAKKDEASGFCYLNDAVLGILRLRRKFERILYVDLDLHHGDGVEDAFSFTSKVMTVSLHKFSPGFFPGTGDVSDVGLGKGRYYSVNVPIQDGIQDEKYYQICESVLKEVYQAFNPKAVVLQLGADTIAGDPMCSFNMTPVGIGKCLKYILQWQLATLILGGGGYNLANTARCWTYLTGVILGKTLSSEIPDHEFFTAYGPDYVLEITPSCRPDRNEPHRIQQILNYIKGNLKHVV
The test can be described thus: Inhibition of human full-length recombinant C-termianl His-tagged HDAC8 expressed in baculovirus infected Sf9 insect cells measured every 5 mins by fluorescence assay.

The target in test [10] is T4, Protein deacetylase HDAC6 (Homo sapiens) (UniProt Q9UBN7).
T4 sequence (whole entry): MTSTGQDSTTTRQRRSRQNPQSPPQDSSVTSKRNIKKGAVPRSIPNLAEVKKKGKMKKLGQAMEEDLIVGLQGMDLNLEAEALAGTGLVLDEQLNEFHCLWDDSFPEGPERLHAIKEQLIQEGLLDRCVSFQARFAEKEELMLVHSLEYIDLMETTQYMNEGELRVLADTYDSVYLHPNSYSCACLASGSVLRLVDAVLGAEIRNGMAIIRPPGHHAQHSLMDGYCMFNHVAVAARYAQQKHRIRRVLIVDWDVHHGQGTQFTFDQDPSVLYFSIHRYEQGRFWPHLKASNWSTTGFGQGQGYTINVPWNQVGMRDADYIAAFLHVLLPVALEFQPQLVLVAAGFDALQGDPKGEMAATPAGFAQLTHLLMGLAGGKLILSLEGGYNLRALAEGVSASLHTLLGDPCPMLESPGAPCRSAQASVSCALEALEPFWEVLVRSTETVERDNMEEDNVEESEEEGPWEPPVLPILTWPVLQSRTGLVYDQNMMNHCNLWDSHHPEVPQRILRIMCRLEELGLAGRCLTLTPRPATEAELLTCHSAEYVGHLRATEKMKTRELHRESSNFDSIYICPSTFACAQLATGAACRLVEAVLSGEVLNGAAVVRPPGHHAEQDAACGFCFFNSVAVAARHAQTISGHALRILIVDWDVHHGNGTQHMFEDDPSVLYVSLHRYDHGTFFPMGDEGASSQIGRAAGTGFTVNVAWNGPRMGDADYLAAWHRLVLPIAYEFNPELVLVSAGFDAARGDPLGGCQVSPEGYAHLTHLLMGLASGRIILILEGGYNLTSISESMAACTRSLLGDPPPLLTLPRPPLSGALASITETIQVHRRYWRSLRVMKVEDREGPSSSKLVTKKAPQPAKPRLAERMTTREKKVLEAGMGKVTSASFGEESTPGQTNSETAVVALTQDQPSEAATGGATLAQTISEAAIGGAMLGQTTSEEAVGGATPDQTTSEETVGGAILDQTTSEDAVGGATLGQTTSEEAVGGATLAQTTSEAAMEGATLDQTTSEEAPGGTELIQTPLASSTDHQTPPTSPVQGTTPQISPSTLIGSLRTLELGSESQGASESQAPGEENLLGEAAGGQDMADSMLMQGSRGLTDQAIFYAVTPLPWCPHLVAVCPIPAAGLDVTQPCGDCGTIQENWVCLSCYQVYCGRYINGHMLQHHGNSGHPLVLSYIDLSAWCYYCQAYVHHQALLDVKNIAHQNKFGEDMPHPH
Briefly: Inhibition of full-length recombinant HDAC6 (unknown origin) expressed in baculovirus infected Sf9 insect cells measured every 5 mins by fluorescence assay.

Test [11] has as its target T1, Histone deacetylase (Homo sapiens). The test can be described thus: Inhibition of HDAC in human HCT116 cells assessed as reduction in acetyl-histone-H3 levels at 10 uM after 24 hrs by Western blot analysis relative to control. Format: cell-based. In outline: as §1
The target in test [12] is Histone deacetylase 1 (Homo sapiens) (UniProt Q13547). The test can be described thus: Inhibition of full-length recombinant HDAC1 (unknown origin) expressed in baculovirus infected Sf9 insect cells preincubated for 16 hrs measured every 5 mins by fluorescence assay.
Chain of Histone deacetylase 1 (Homo sapiens) (Q13547 whole entry): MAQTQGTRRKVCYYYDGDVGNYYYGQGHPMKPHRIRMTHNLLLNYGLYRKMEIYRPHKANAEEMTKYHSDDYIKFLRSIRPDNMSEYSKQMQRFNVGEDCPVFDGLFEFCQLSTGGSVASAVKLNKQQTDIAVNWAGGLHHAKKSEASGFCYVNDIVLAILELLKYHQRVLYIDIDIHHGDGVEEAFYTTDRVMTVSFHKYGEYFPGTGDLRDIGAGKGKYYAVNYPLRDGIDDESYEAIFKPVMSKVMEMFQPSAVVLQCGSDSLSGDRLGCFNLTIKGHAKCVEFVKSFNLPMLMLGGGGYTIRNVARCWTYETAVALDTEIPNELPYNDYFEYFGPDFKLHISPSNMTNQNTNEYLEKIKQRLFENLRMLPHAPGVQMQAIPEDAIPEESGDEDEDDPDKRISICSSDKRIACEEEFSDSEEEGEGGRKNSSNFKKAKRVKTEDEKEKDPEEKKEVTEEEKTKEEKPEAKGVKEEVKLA

For orientation: IC50 means the concentration that inhibits the measured activity by half. Low values mean greater potency, high ones weaker potency. As to `O=C(CCCNC(=O)C(=O)O)NCCc1cccc(O)c1`, the half-maximal inhibitory concentration (IC50) in the test with HCT-116 [1] and with HCT-116 [2] was > 50 µM throughout.
Regarding `O=C(CCCNC(=O)C(=O)O)NCCc1cccc(F)c1`, the concentration for half-maximal inhibition (IC50) with HCT-116 [2] is > 50 µM.
Consider `O=C(CCCNC(=O)C(=O)O)NCCc1ccccc1`, for which the IC50 in the test with HCT-116 [1] and in the test with HCT-116 [2] was > 50 µM throughout.
On to `O=C(CCCNC(=O)C(=O)O)NCCc1c[nH]c2ccccc12`, for which, in the test on HCT-116 [2], the IC50 is < 50 µM.
Take `CCOC(=O)NCCCC(=O)NCCc1cccc(F)c1`: the results for the 50% inhibitory concentration (IC50) in the test on HCT-116 [3], with HCT-116 [1] and in the test on HCT-116 [2] were 5 to 10 µM, 0.825 µM and > 50 µM, respectively.
Turning to `CCOC(=O)NCCCC(=O)NCCc1cccc(O)c1`, the inhibition entry in test [4], in [5], in [6], in [7], in test [8] and in [9] was “inactive” throughout. The inhibition result in test [10], in test [11] and in test [12] was “inactive” each time. Also, the IC50 in the test on HCT-116 [3] was 1 to 5 µM; with HCT-116 [1] it was 0.476 µM; in the test on HCT-116 [2], > 50 µM.
`CCOC(=O)NCCCC(=O)NCc1ccccc1`: the IC50 in the test with HCT-116 [3] is 0.615 µM; with HCT-116 [2], > 50 µM.
As to `CCOC(=O)NCCCC(=O)NCCc1ccccc1`, the IC50 with HCT-116 [3], in the test with HCT-116 [1] and in the test on HCT-116 [2] was > 50 µM each time. Also, the inhibition entry in [5], in test [6], in [7], in test [8], in test [9] and in [10] was “inactive” throughout. The inhibition result in test [12] is “inactive”.
Consider `O=C(CCCNC(=O)C(=O)O)Nc1ccccc1`, for which the inhibition result in [4] and in test [11] was “inactive” each time. The half-maximal inhibitory concentration (IC50) in the test with HCT-116 [1] is > 50 µM; with HCT-116 [2] it was 0.814 µM.
Regarding `O=C(CCCNC(=O)C(=O)O)NCCCc1ccccc1`, in the test on HCT-116 [2], the IC50 was > 50 µM.
As for `CCOC(=O)NCCCC(=O)NCCCc1ccccc1`, the IC50 in the test on HCT-116 [3], in the test with HCT-116 [1] and with HCT-116 [2] was > 50 µM in each case.
